In ChEMBL document CHEMBL1121818, “Some reactions of 1,4-dihydropyridines with organic azides. Synthesis of 2,7-diazabicyclo[4.1.0]hept-3-enes with analgesic and antiprotozoal activity” (1981):

Assays:
Type in all cases: functional
Mus musculus [1] = assay: Analgesic activity was measured on phenylquinone writhing in mice at 64 mg/kg subcutaneous dose; details: sc
Outline: (§1)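 Male Swiss albino mice, 18-22 g, five per group. Compound suspended in physiological saline with Tween 80 and given sc. 30 min later, 0.03% phenyl-p-benzoquinone given ip at 0.1 mL/10 g body weight. Total writhes per animal counted against a vehicle-treated control group. % change = (writhes treated/writhes control) × 100 − 100.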

Trichomonas vaginalis = assay: Compound was measured as concentration of compound required for 90% growth inhibition of Trichomonas vaginalis
Outline: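 Tube dilution in modified TYM basal medium, with compound added in µg/mL of medium. Inoculum 1 × 10^5/mL T. vaginalis trophozoites pre-grown 48 h in the same medium. Incubated 24 and 48 h at 35 °C. Aliquots diluted in saline with 1% formaldehyde and counted in a Speirs-Levy chamber. MIC is the lowest concentration giving 90% growth inhibition.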

Mus musculus [2] = assay: Analgesic activity was measured of phenylquinone writhing in mice at 16 mg/kg subcutaneous dose; details: sc; outline: as §1
Mus musculus [3] = assay: Analgesic activity was measured of phenylquinone writhing in mice at 64 mg/kg subcutaneous dose; details: sc; outline: as §1
Mus musculus [4] = assay: Analgesic activity was measured of phenylquinone writhing in mice at 8 mg/kg subcutaneous dose; details: sc; outline: as §1
Mus musculus [5] = assay: Analgesic activity was measured on phenylquinone writhing in mice at 128 mg/kg subcutaneous dose; details: sc; outline: as §1
Mus musculus [6] = assay: Analgesic activity was measured of phenylquinone writhing in mice at 32 mg/kg subcutaneous dose; details: sc; outline: as §1
Mus musculus [7] = assay: Analgesic activity was measured of phenylquinone writhing in mice at 4 mg/kg subcutaneous dose; details: sc; outline: as §1
Mus musculus [8] = assay: Analgesic activity was measured on phenylquinone writhing in mice at 56 mg/kg subcutaneous dose; details: sc; outline: as §1
Mus musculus [9] = assay: Analgesic activity was measured on phenylquinone writhing in mice at 50 mg/kg subcutaneous dose; details: sc; outline: as §1

Structure (SMILES) | MIC (Trichomonas vaginalis) [µg/mL] | inhibition in vivo at 128 mg/kg (Mus musculus [5]) [%] | further results
CN1C=CC[C@@H]2[C@H]1N2S(=O)(=O)c1ccccc1 (stereo partly drawn) | < 10 | – | inhibition in vivo at 64 mg/kg (Mus musculus [1]): 92%
CN1C=CC[C@@H]2[C@H]1N2S(=O)(=O)c1ccc(N)cc1 (stereo partly drawn) | < 10 | 97 | inhibition in vivo at 16 mg/kg (Mus musculus [2]): 45%; inhibition in vivo at 64 mg/kg (Mus musculus [3]): 78%; inhibition in vivo at 8 mg/kg (Mus musculus [4]): 40%; inhibition in vivo at 32 mg/kg (Mus musculus [6]): 69%; inhibition in vivo at 4 mg/kg (Mus musculus [7]): 23%
CN1C=CC[C@@H]2[C@H]1N2S(C)(=O)=O (stereo partly drawn) | < 10 | 50 | –
O=S(=O)(c1ccccc1)N1[C@@H]2CC=CN[C@@H]21 (stereo partly drawn) | – | 47 | –
CCC(=O)O[C@](Cc1ccccc1)(c1ccccc1)[C@H](C)CN(C)C [PROPOXYPHENE] | – | – | inhibition in vivo at 56 mg/kg (Mus musculus [8]): 50%
CC(=O)Oc1ccccc1C(=O)O [ASPIRIN] | – | – | inhibition in vivo at 50 mg/kg (Mus musculus [9]): 50%
CC(=O)Nc1ccc(S(=O)(=O)N2[C@@H]3CC=CN(C)[C@@H]32)cc1 (stereo partly drawn) | < 10 | 95 | –
CN1C=CC[C@@H]2[C@H]1N2C#N | < 10 | – | inhibition in vivo at 64 mg/kg (Mus musculus [1]): 86%
